ChEMBL document CHEMBL4513216, “Probing the Open Global Health Chemical Diversity Library for Multistage-Active Starting Points for Next-Generation Antimalarials” (ACS Infect Dis, 2020)

Experiment: Toxicity liver stage against HepG2, at 10uM
Assay type: cell-based
Parameters: test concentration 10 uM, cell line HepG2-A16-CD81EGFP
Details: human, HepG2-A16-CD81EGFP cells; read-out: INHIBITION
Outline: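 Uninfected HepG2-A16-CD81EGFP cells, 3 × 10^3 per well, 1536-well, plated on prespotted compound at 10 μM final, parasite-free screening media added to match infected plates; puromycin 10 μM positive, DMSO 0.5% negative; run in parallel with 48 h PbLuc assay at 37 °C, 5% CO2; viability by CellTiter-Glo luminescence, normalized to controls.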

Compound	cytotoxicity at 10 µM [%]
CC(Cn1cccn1)NC(=O)c1cc(C2CC2)nc2c1cnn2C (stereo unspecified)	0.351
CC(C)(CO)CNC(=O)c1ccnn1-c1ccc2ccccn12	15.8
CCCc1nc(C)c(C(=O)NCCNc2ncccn2)s1	-7.22
CSc1ncccc1C(=O)NCCC(O)c1ccco1 (stereo unspecified)	-2.93
COc1ccc(CN(C)Cc2nc3c(cnn3C)c(=O)[nH]2)cc1OC	0.457
CCC1CN(CC(=O)NCCN2CCCCC2)c2ccccc2S1 (stereo unspecified)	-10
Cc1cccc(C(=O)N2CCCSCC2CN2CCCC2)c1 (stereo unspecified)	8.77
CC(=O)NCCNC(=O)C(c1ccccc1C)N(C)C (stereo unspecified)	10.6
Cc1cnc(C(=O)NCc2ccc3c(c2)CCCN3C)cn1	-4.92
COc1ccc2c(c1)c(-c1nc(C)ncc1CN)cn2C	21.7
O=C(c1ccc2cc[nH]c2c1)N1CCCN(Cc2cscn2)CC1	-31.7
Cc1nc(NCC2CC2)nc2c1COCC21CCN(CC(=O)N(C)C)C1 (stereo unspecified)	-78.5
Cc1ccn(-c2ccccc2NCc2scnc2C)n1	7.28
O=C(c1cc(C2CC2)[nH]n1)N1CCCN(c2nccs2)CC1	6.37
Cc1ocnc1C(=O)N1CCN(Cc2ccccc2)[C@@H]2CS(=O)(=O)C[C@@H]21	-1.26
CNC(=O)[C@H]1C[C@@H]2CCN(c3nnc(C)s3)C[C@@H]2O1	-75.7
Cc1cc(Nc2nc(C)cs2)nc(C2CCCCN2CCO)n1 (stereo unspecified)	1.8
CC(C)NC(=O)COc1ccc(-c2nc(C(C)C)no2)cc1	5.67
CCn1cc2[nH]c(OC)c(CNC(=O)CCC3CCCC3)cc-2c1=O	-3.28
COc1ccc2c(c1)OCC(C(=O)NCc1ncc3c(n1)CCC3)C2 (stereo unspecified)	2.15
CCN(CCS(=O)(=O)c1ccc(Cl)cc1)Cc1ccc(OC)c(OC)c1	31.7
CCc1ccc(CN2CCN(c3ccc(C#N)cc3)C(=O)C2)nc1	-1.32
CSCC(=O)N(C)Cc1ccc(N(C)C)cc1	8.63

Compound	cytotoxicity at 10 µM [%]
O=C(NC1CCCCC1)N1C[C@@H]2OCCN(C(=O)c3ccco3)[C@@H]2C1	-152
CCc1n[nH]c(C2CN(C(=O)c3cnc(C)nc3CC)CCO2)n1 (stereo unspecified)	-3.39
COC(=O)[C@@H]1Cc2[nH]cnc2CN1Cc1cc2ccccc2o1	0.994
OCCN1CCN(Cc2cnc3c(-c4ccccc4)cnn3c2)CC1	-2.72
Cc1c(CN2CCc3[nH]cnc3C2C2CC2)[nH]c2ccc(F)cc12 (stereo unspecified)	10.8
O=S(=O)(NCC(O)c1ccoc1)c1ccc(Br)s1 (stereo unspecified)	5.76
CNC(=O)COC1COC2(CCN(Cc3ccncc3F)CC2)C1 (stereo unspecified)	7.37
CCN(CC)[C@H]1C[C@@H](Cc2cc(CO)on2)C1(C)C	9.12
Cc1ccccc1S(=O)(=O)N[C@@H]1CC[C@@H](N2CCNC(=O)C2)[C@@H]1O	4.29
COc1ccc(-c2nc(CN3CC(n4nc(C)cc4C)C3)no2)cc1	-3.88
O=C(Nc1nncs1)NC1CCCc2c1cnn2CCO (stereo unspecified)	-17.2
CCCc1noc(CS(=O)(=O)c2cccc(OC)c2)n1	17.4
Cc1cnn(CCC(=O)N2CCC3(CCC(=O)N(CC4CC4)C3)CC2)c1	-2.62
c1ccc2c(c1)nnn2CCCNC1CCOC2(CCOCC2)C1 (stereo unspecified)	-4.66
CCc1ccc(CN2CCC(c3ccccc3C(=O)O)C2)nc1 (stereo unspecified)	1.69
CSCc1cc(F)ccc1CNC(=O)N1CCCC(CO)C1 (stereo unspecified)	10.3
CNS(=O)(=O)c1ccc(CNC(=O)Nc2cc(C)on2)s1	-2.34
CNC(=O)c1ccc(C2CCCN(C(=O)c3sc(C)nc3C)C2)nc1 (stereo unspecified)	-36.5
Cc1nc(C)c2c(n1)CCN(C(=O)CC1CC1)CC2	2.34
Cc1cncc(CN2C[C@@H](O)[C@H](Oc3ccccc3)C2)c1	0.442
O=C(Nc1ccnc(OC2CCOC2)c1)c1cccs1 (stereo unspecified)	5.42
O=c1cc(CN2CCCC2)nc2n1CCCN(Cc1ccsc1)C2	-6.44
Cc1nn(C)c(C)c1CN1CCNCC1	4.68

Compound	cytotoxicity at 10 µM [%]
CN(C)CC(=O)N1CCc2ncnc(-c3ccoc3)c2CC1	-7.36
O=C(COc1ccc(Cl)cc1)N1CCN(c2cnccn2)CC1	-20.4
CC1=N[C@@]2(CC[C@@H]3CN(C(=O)NCc4cccc(F)c4)C[C@@H]32)C(=O)N1	-73.4
Cc1nc(CN2CCN(C(=O)c3scnc3C)CC2)cs1	0.524
CCNc1cc2c(nn1)CCN(C(=O)Cc1ccc(C)nc1)C2	-3.63
CCn1c(C(=O)N2CCCN(CC(N)=O)CC2)cc2ccccc21	-4.77
CN(C)c1ccc(C(=O)Nc2cnn(Cc3ccccn3)c2)cc1	-8.36
Cc1cc(N)nc(C2(C)CCCN2C(=O)c2cnccn2)n1 (stereo unspecified)	-27.1
O=S(=O)(NCC1(O)CCOc2ccccc21)c1cccs1 (stereo unspecified)	-16.8
Cc1nnc(CN(C)CC(=O)N2CCCN(C3CCCC3)CC2)n1C	7.1
Cc1nc(N(C)C)nc2c1COCC21CCN(CC2CC2)C1 (stereo unspecified)	-8.94
NC(=O)NC1(C(=O)N2CCc3c(Cl)cccc3C2)CCCCC1	-3.45
CC(C)Nc1ccc2nc(C3CCNCC3)nn2c1	-6.75
O=C(O)c1cccc(CN2CCCC(c3ccn[nH]3)C2)c1 (stereo unspecified)	3.98
Clc1ccc(CN2CCCC2Cn2cncn2)c2ncccc12 (stereo unspecified)	-9.66
CNc1cc(C2CCCN2C(=O)c2ccc3oc(=O)n(C)c3c2)ccn1 (stereo unspecified)	1.68
O=C(c1ccn(-c2cccc(F)c2)n1)N1CCCC(n2cccn2)C1 (stereo unspecified)	-5.25
O=C(c1cccc(OCc2cscn2)c1)N1CCOCC1	-6.13
COc1ccc(F)cc1C(C)NC(=O)Cn1ccc(=O)n(C)c1=O (stereo unspecified)	-8.35
COc1ccc(-c2nnc(C(C)N3CCOC(C)(C)C3)o2)cc1 (stereo unspecified)	2.62
O=C([C@H]1C[C@H]2OCC[C@H]2N(C(=O)c2ccccn2)C1)N1CCCCO1	13.1
Cn1ccc(C(=O)Nc2cccc(-c3ccc4c(c3)CCO4)n2)cc1=O	-1.26
Cn1cc(C(=O)N2CCCC2c2ccc3c(c2)OCO3)ccc1=O (stereo unspecified)	-14.8

Compound	cytotoxicity at 10 µM [%]
CC1CCN(c2ccc(=O)n(CC(=O)N(C)Cc3ccccc3)n2)CC1	4.84
CN(Cc1ccc(N(C)C)cc1)C(=O)NCc1nnc2n1CCC2	-21
Cc1nc(C)n(CC2CCCN2CC(=O)NC2CCOCC2)n1 (stereo unspecified)	-4.43
CC(CNC(=O)Nc1cn[nH]c1)N1CCOCC1 (stereo unspecified)	1.92
Cc1nc(C)n(C2CCCN(C(=O)CCCOc3ccccc3)C2)n1 (stereo unspecified)	-12.7
NC(=O)C1CN(C(=O)Nc2ccccc2Oc2ccccc2Cl)CCO1 (stereo unspecified)	-10.5
Cc1noc(C2CCN(C(=O)c3c(C)noc3C)CC2)n1	5.65
COc1cc(OC)cc(-c2noc(CN)n2)c1	20.6
COc1ccnc(N2CCN(CC(=O)N3CCC(C)CC3)CC2)n1	-3.63
Cc1ccc(C(=O)Nc2c(C(=O)N(C)C)nn(C)c2C)cc1	5.59
COCCCOC1CN(C(=O)c2[nH]nc3c2CCCC3)C1	8.11
Cc1cc(C)c(C#N)c(N2CCC3(CCCN(CCO)C3=O)C2)n1 (stereo unspecified)	0.854
CC(=O)NCCNC(=O)CCn1c(C)cc2ccccc21	6.26
CCCN(CC1CC1)C(=O)CN1CCCC1c1cnn(C)c1 (stereo unspecified)	2.45
CN1CCN(Cc2cn3c(n2)CN(Cc2cccnc2)CC3)CC1	5.25
CN(CCO)CC1COCCN1C(=O)CCC1CCCC1 (stereo unspecified)	-9.83
CC(C)Oc1cc(N2CC[C@@H](N3CCOCC3)[C@H](O)C2)nc(N)n1	-2.32
COc1cccc(OCC2CCCN(C(=O)c3ncoc3C3CC3)C2)c1 (stereo unspecified)	3.79
Cc1nc(N(C)C)nc(NCCc2c[nH]cn2)c1C	3.12
O=C1Nc2ccccc2C12CCN(Cc1nccs1)CC2	-0.243
Cn1cccc1C(=O)N1CCCCC1c1ccn2ccnc2n1 (stereo unspecified)	-28.2
Cc1nc(NCc2ccc(F)cc2)cc(C(=O)N2CCOCC2)n1	-9.14
CN1CCCC2(CCN(C(=O)c3ccncc3)C2)C1 (stereo unspecified)	-68.3

Compound	cytotoxicity at 10 µM [%]
Cc1nnc2n1CCN(C(=O)c1cnc3c(cnn3CC(C)C)c1)C2	-8.72
O=C(Cc1cccc(F)c1)N1CCCCC1c1ccn2ccnc2n1 (stereo unspecified)	-0.619
O=C(NC1CCCN(Cc2c(F)cccc2F)C1)c1cc[nH]n1 (stereo unspecified)	5.72
CC(C)NC(=O)Nc1ccc(CNCc2cccc(OC(F)F)c2)cc1	-7.96
O=C1CCN(C(=O)c2ncoc2-c2ccco2)c2ncccc2N1	-3.58
O=C(O)C1(n2ccc(-c3ccco3)n2)CCN(Cc2cccnc2)CC1	-131
CCC(CC)N(C)S(=O)(=O)c1ccc(CCNC(C)=O)s1	-3.45
CNC(=O)c1nnn(-c2ccccc2F)c1-c1ccccn1	-4.21
c1ccc(OC2COC3(CCN(Cc4ccccn4)CC3)C2)cc1 (stereo unspecified)	-69.2
CN(C)C(=O)c1cccc(CCNc2ccccc2S(C)(=O)=O)c1	11.5
Cc1occc1C(=O)NC1CCN(C(=O)Nc2cccnc2)CC1	8.98
CCc1ccccc1OCC(=O)Nc1ccnc(OCCN(C)C)c1	17.8
Cn1cccc1C(=O)N1C[C@H](OCC2CCOCC2)[C@H]2COC[C@H]21	-109
COc1ccc(CN2CCCn3nnc(COCC4CC4)c3C2)cc1	-110
O=C(NCc1ccc(OCC2CC2)nc1)c1c(F)cccc1F	1.49
Cc1ccc(C)c(CC(=O)NC2(C#N)CCOCC2)c1	6.31
COc1ncc(CN2CC[C@@](C)(O)[C@H](Oc3cccc(F)c3)C2)cn1	1.68
CCc1nc(C)c([C@H]2CN(C)C[C@@H]2C(=O)Nc2ccc(OC)cc2)[nH]1	-6.66
O=C(CCN1CCCO1)N1CCCC(CO)(CCCc2ccccc2)C1 (stereo unspecified)	2.76
